Consider 2 molecules from ChEMBL document CHEMBL5042548, “Multiparameter Optimization of Oxidative Phosphorylation Inhibitors for the Treatment of Pancreatic Cancer” (J Med Chem, 2022).

The source made the active and inactive calls. No cut-off for these calls is given here. A value given as a limit tells only on which side of the number the result lay.

The subject of series [1] is MIA PaCa-2. The series can be described thus: Cytotoxicity against human MIA PaCa-2 cells assessed as inhibition of cell growth incubated for overnight in glucose-containing medium followed by compound addition and measured after 7 days by MTT assay. Format: functional, cell-based. As to conditions: MIA PaCa-2, 168 h. Put shortly:
(§1)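 7-day MTT in glucose medium (RPMI 1640 + 10% FBS). Seeding is 200 cells/well for MIA PaCa-2 and 300 cells/well for BxPC-3, overnight at 37 °C, 5% CO2, before compound. MTT 3 mg/mL is added for 4 h, then DMSO, and absorbance is read at 570 nm. IC50 is by nonlinear regression; ≥3 independent experiments.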

A short description of series [2]: Toxicity in C57BL/6 mouse allografted with mouse Panc02 cells assessed as drug tolerability at 15 mg/kg, ip administered once a day for 28 days. Format: organism-based. As to conditions: in vivo, 672 h, time 28 day.
Series [3] has as its system MIA PaCa-2. Description: Cytotoxicity against human MIA PaCa-2 cells assessed as inhibition of cell growth incubated for overnight in galactose-containing medium followed by compound addition and measured after 3 days by MTT assay. In kind it is functional, cell-based. As to conditions: MIA PaCa-2, 72 h. Put shortly: (§2)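 MIA PaCa-2 3-day MTT in glucose medium (RPMI 1640 + 10% FBS) or galactose medium (glucose-free RPMI + 10 mM galactose + 10% FBS). Galactose wells are seeded at 8000 cells/well. MTT read-out is at 570 nm after DMSO solubilization. IC50 is by nonlinear regression; ≥3 independent experiments.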

A further series concerns BXPC-3. Description: Cytotoxicity against human BXPC-3 cells assessed as inhibition of cell growth incubated for overnight in glucose-containing medium followed by compound addition and measured after 7 days by MTT assay. In kind it is functional, cell-based. As to conditions: BXPC-3, 168 h. Put shortly: as §1
Series [4] in a line: Inhibition of oxidative phosphorylation in human MIA PaCa-2 cells assessed as reduction in ATP production incubated for 24 hrs in glucose-containing medium by celltiter-glo luminescence cell viability assay. Format: functional, cell-based. As to conditions: MIA PaCa-2, 24 h. Put shortly:
(§3)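 MIA PaCa-2 cells are seeded at 10000 cells/well in glucose RPMI + 10% FBS or in glucose-free RPMI + 10 mM galactose + 10% FBS. Total ATP is measured by CellTiter-Glo luminescence 24 h after compound. IC50 is by nonlinear regression; ≥3 independent experiments.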

The nature of series [5]: Metabolic stability in mouse liver microsomes assessed as half life at 10 uM measured up to 60 mins in presence of NADPH by LC-MS/MS analysis. The following applies: liver microsomes. Format: ADME, Microsome.
Series [6] in a line: Inhibition of oxidative phosphorylation in human MIA PaCa-2 cells assessed as reduction in ATP production incubated for 24 hrs in galactose-containing medium by celltiter-glo luminescence cell viability assay. As to conditions: MIA PaCa-2, 24 h. In kind it is functional, cell-based. Put shortly:
as §3

Series [7] is described as follows: Toxicity in C57BL/6 mouse allografted with mouse Panc02 cells assessed as body weight loss at 15 mg/kg, ip administered once a day for 28 days and measured twice per week. As to conditions: in vivo, 672 h, time 28 day. In kind it is organism-based. Put shortly:
(§4)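 Female C57BL/6 mice, 6-10 weeks old, get 5×10^6 Pan02 cells s.c. in the right flank and are randomized at ~100 mm3 (n = 5/group). Dosing is daily for 28 days. Vehicle is 10% DMSO/50% PG/40% saline, except 15 mg/kg uses 10% DMSO/60% PG/30% saline. Caliper volume (length×width²)/2 and body weight are recorded twice weekly.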

Series [8] has as its system MIA PaCa-2. Description: Cytotoxicity against human MIA PaCa-2 cells assessed as inhibition of cell growth incubated for overnight in glucose-containing medium followed by compound addition and measured after 3 days by MTT assay. In kind it is functional, cell-based. The following applies: MIA PaCa-2, 72 h. Put shortly: as §2
A short description of series [9]: Metabolic stability in human liver microsomes assessed as half life at 10 uM measured up to 60 mins in presence of NADPH by LC-MS/MS analysis. Format: ADME, Microsome. As to conditions: liver microsomes.
Another series deals with Panc02. The series can be described thus: Antitumor activity against Panc02 cells allografted in C57BL/6 mouse syngeneic model assessed as tumor growth inhibition at 10 mg/kg, po administered once daily for 28 days and measured twice per week. The following applies: time 28.0 day. Format: functional, organism-based. Put shortly:
as §4

Series [10] in a line: AUC (0 to infinity) in CD-1 mouse at 2 mg/kg, iv. Format: ADME, organism-based. More on the design: route intravenous, time infinity, dose 2 mg/kg. The following applies: in vivo. Put shortly: (§5)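 Plasma PK in CD-1 mice after single i.v. (2 mg/kg) or p.o. (10 mg/kg) dosing. Parameters come from non-compartmental analysis. Bioavailability = (AUC_po×Dose_iv)/(AUC_iv×Dose_po)×100%. Terminal t1/2 is taken from ≥3 points in the terminal phase.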

Series [11] in a line: Initial plasma concentration in CD-1 mouse at 2 mg/kg, iv. In kind it is ADME, organism-based. Put shortly: as §5
The nature of series [12]: Toxicity in C57BL/6 mouse allografted with mouse Panc02 cells assessed as body weight loss at 10 mg/kg, po administered once a day for 28 days and measured twice per week. The following applies: in vivo, 672 h, time 28 day. In kind it is organism-based. Put shortly: as §4
Series [13] is described as follows: Inhibition of oxidative phosphorylation complex I in human MIA PaCa-2 cells assessed as reduction in NAD+/NADH ratio incubated for 48 hrs in glucose-containing medium by NAD/NADH-Glo assay. In kind it is cell-based. The following applies: MIA PaCa-2, 48 h. Put shortly:
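MIA PaCa-2 cells at 5×10^3/well are treated next day for 48 h in RPMI 1640 + 10% FBS. After a PBS wash, cells are lysed with bicarbonate buffer/1% DTAB. Lysate is split: NAD+ with 0.4 N HCl at 60 °C for 15 min, NADH heated directly, then neutralized. NAD/NADH-Glo luminescence is read after 30 min. IC50 is by nonlinear regression.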

Series [14] in a line: Terminal elimination half life in CD-1 mouse at 10 mg/kg, po. In kind it is ADME, organism-based. The following applies: in vivo, read-out: LambdaZ (converted). Put shortly:
as §5

A short description of series [15]: Toxicity in C57BL/6 mouse allografted with mouse Panc02 cells assessed as drug tolerability at 10 mg/kg, po administered once a day for 28 days. Format: organism-based. The following applies: in vivo, 672 h, time 28 day.
Series [16] is described as follows: Terminal elimination half life in CD-1 mouse at 2 mg/kg, iv. The following applies: in vivo, read-out: LambdaZ (converted). In kind it is ADME, organism-based. Put shortly: as §5
Series [17] is described as follows: AUC(0 to t) in CD-1 mouse at 2 mg/kg, iv. The following applies: in vivo. More on the design: dose 2 mg/kg. In kind it is ADME, organism-based. Put shortly: as §5
Series [18] is described as follows: AUC (0 to infinity) in CD-1 mouse at 10 mg/kg, po. Also on record: route oral, time infinity, dose 10 mg/kg. As to conditions: in vivo. In kind it is ADME, organism-based. Put shortly: as §5
A short description of series [19]: AUC(0 to t) in CD-1 mouse at 10 mg/kg, po. Format: ADME, organism-based. More on the design: dose 10 mg/kg. As to conditions: in vivo. Put shortly: as §5
Series [20] in a line: Clearance in CD-1 mouse at 2 mg/kg, iv. As to conditions: in vivo. Format: ADME, organism-based. Put shortly: as §5
Series [21] in a line: Clearance in CD-1 mouse at 10 mg/kg, po. Format: ADME, organism-based. The following applies: in vivo. Put shortly: as §5
Series [22] is described as follows: Volume of distribution at steady state in CD-1 mouse at 2 mg/kg, iv. In kind it is ADME, organism-based. As to conditions: in vivo, read-out: Vdss. Put shortly: as §5
A short description of series [23]: Oral bioavailability in CD-1 mouse at 10 mg/kg. Format: ADME, organism-based. The following applies: in vivo. Put shortly: as §5

Consider `O=C([C@@H]1CCCN(S(=O)(=O)c2ccc(S(=O)(=O)N3CC[C@@H](O)C3)cc2)C1)N1CCC(F)(F)CC1`, for which the IC50 was 0.21 µM with MIA PaCa-2 [1]; 0.135 µM in the series with MIA PaCa-2 [3]; 0.33 µM in the series on BXPC-3; above 3 µM in [4]; 0.123 µM in series [6]; above 3 µM in the series with MIA PaCa-2 [8]. For the same molecule, the Activity result in series [2] and in [7] was “Non-Toxic” throughout. Further, the figures for the half-life at 10 µM in series [5] and in [9] were 0.437 h and 0.517 h, respectively.
In the case of `CC(C)S(=O)(=O)c1ccc(S(=O)(=O)N2CCC[C@@H](C(=O)N3CCC(F)(F)CC3)C2)cc1`, the result with Panc02 was Active. Besides, the area under the curve AUC(0-inf) in series [10] amounted to 0.657 µM·h; in series [18], 0.417 µM·h. Moreover, the C0 in series [11] is 354 ng/mL. Also, the Activity result in series [12] and in series [15] was “Non-Toxic” in each case. In addition, the half-inhibitory concentration (IC50) in series [13] is 0.0036 µM; with MIA PaCa-2 [3] it was 0.0091 µM; in the series with BXPC-3, 0.05 µM; in [4], above 3 µM; in series [6], 0.011 µM; in the series on MIA PaCa-2 [8], above 3 µM. The half-life was 3.06 h in series [14] and 1.42 h in series [16]. Further, the AUC(0-t) stood at 0.65 µM·h in [17] and 0.368 µM·h in series [19]. In addition, the half-life at 10 µM in series [5] and in series [9] was above 1 h throughout. In series [20], the clearance is 106 mL/min/kg. In series [21], the apparent clearance CL/F was 835 mL/min/kg. For the same molecule, in series [22], the Vd stood at 5.2 L/kg. The F in series [23] was 11.3%.
